# Activity calls are given as the source filed them. The rule behind the calls is not given here. Square brackets hold non-standard residues; d marks the D form. Peptide text beside a SMILES is read from it. * marks the point of attachment. ξ: configuration not given here. AspCH2OBz(2,6-Me2) = Cc1cccc(C)c1C(=O)OCC(=O)[C@H](CC(=O)O)N*; Biotin = O=C1N[C@H]2[C@H](CS[C@H]2CCCCC(=O)*)N1; Tyr(3-I) = N[C@@H](Cc1ccc(O)c(I)c1)C(=O)O; X1 = O=C1N[C@@H]2CSC(CCCCC(=O)*)[C@@H]2N1; ξD = NC(CC(=O)O)C(=O)O; Ahx = NCCCCCC(=O)O; CH2F = FC*
# Tests used:
# [1] = biological target: T1, Caspase-3 (Homo sapiens) (UniProt P42574); test: Binding affinity to caspase 3 in human Sh-SY-5Y cells extracts assessed as protein labeling by SDS-PAGE based affinity blotting; assay type: cell-free
# T1 sequence (whole entry): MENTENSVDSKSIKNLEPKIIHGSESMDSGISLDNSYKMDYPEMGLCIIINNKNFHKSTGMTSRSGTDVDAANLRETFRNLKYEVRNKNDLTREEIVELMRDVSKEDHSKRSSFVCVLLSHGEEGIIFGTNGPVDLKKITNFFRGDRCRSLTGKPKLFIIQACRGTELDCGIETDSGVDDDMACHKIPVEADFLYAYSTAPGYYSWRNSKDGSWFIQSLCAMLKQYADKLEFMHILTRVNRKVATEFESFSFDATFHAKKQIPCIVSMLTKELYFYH
# [2] = biological target: T2, Caspase-7 (Homo sapiens) (UniProt P55210); test: Binding affinity to caspase 7 in human Sh-SY-5Y cells extracts assessed as protein labeling by SDS-PAGE based affinity blotting; assay type: cell-free
# T2 sequence (whole entry): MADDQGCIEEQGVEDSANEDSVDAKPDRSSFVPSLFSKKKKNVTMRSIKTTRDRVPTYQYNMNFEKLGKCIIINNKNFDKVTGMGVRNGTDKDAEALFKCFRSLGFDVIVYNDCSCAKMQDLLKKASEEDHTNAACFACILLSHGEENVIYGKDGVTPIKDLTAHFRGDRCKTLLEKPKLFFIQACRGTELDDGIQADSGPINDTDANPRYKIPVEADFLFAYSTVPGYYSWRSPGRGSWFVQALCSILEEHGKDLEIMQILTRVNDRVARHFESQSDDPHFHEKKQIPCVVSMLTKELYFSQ
# [3] = biological target: T3, Legumain (Homo sapiens) (UniProt Q99538); test: Binding affinity to human purified legumain assessed as protein labeling; conditions: tested as the 125I-labelled form
# T3 sequence (whole entry): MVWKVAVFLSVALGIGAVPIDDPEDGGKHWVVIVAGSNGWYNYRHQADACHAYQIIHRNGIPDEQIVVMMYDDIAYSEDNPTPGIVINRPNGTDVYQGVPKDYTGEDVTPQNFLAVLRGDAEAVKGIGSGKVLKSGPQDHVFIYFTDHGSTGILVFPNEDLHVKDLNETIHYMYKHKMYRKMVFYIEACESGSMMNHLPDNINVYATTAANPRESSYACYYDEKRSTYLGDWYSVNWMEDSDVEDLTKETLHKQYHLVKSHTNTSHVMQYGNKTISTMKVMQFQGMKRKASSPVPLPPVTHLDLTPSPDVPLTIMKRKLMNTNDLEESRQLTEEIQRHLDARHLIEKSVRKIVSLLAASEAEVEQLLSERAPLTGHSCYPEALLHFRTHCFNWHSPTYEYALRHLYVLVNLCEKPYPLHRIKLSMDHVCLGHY
# [4] = biological target: T4, Legumain (Mus musculus) (UniProt O89017); test: Binding affinity to legumain in mouse spleen lysates assessed as protein labeling at 10 uM after 30 mins by SDS-PAGE based affinity blotting; assay type: tissue-based; conditions: tested as the 125I-labelled form
# T4 sequence (whole entry): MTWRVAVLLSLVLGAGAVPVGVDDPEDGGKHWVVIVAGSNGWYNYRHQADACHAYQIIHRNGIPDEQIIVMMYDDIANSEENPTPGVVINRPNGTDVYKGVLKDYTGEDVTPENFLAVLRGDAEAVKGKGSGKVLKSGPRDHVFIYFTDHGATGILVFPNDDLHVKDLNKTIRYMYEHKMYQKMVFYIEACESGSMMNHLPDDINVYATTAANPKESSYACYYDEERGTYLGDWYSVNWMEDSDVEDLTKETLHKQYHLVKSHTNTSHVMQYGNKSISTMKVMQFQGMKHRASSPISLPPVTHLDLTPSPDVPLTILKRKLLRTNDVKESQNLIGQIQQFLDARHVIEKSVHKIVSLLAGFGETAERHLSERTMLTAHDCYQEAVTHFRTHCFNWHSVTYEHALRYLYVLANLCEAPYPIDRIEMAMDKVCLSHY
# [5] = biological target: T3, Legumain (Homo sapiens); test: Binding affinity to legumain in human 2.2.93 cells assessed as protein labeling at 10 uM after 30 mins by SDS-PAGE based affinity blotting; assay type: cell-based; conditions: tested as the 125I-labelled form
# Method in brief: (§1)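 B cell lines (2.2.93, 8.1.6, Raji) and Jurkat T cell pellets were lysed in 50 mM citrate phosphate, 1% CHAPS, 0.5% Triton, 5 mM DTT for 10 min on ice, then spun at 14,000g for 15 min at 4 °C. Lysates were set to 1 mg/ml in citrate phosphate pH 5.8, 0.1% CHAPS, 5 mM DTT and labeled for 30 min at 37 °C. Read-out was SDS-PAGE and biotin affinity blot.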
# [6] = biological target: T3, Legumain (Homo sapiens); test: Binding affinity to legumain in human 8.1.6 cells assessed as protein labeling at 10 uM after 30 mins by SDS-PAGE based affinity blotting; assay type: cell-based; conditions: tested as the 125I-labelled form; method in brief: as §1
# [7] = biological target: T3, Legumain (Homo sapiens); test: Binding affinity to legumain in human Raji cells assessed as protein labeling at 10 uM after 30 mins by SDS-PAGE based affinity blotting; assay type: cell-based; conditions: tested as the 125I-labelled form; method in brief: as §1
# [8] = biological target: T3, Legumain (Homo sapiens); test: Binding affinity to legumain in human Jurkat T cells assessed as protein labeling at 10 uM after 30 mins by SDS-PAGE based affinity blotting; assay type: cell-based; conditions: tested as the 125I-labelled form; method in brief: as §1
# [9] = biological target: T3, Legumain (Homo sapiens); test: Binding affinity to legumain in human 8.1.6 cells assessed as protein labeling at 10 uM after 30 mins immunoprecipitation; assay type: cell-based; conditions: tested as the 125I-labelled form
# Method in brief: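 8.1.6 B cell lysate at 1 mg/ml in citrate phosphate pH 5.8, 0.1% CHAPS, 5 mM DTT was labeled with probe for 30 min at 37 °C. Legumain was then immunoprecipitated with polyclonal anti-legumain antisera. Input, pellet and supernatant were probed for biotinylated proteins.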
# [10] = biological target: T1, Caspase-3 (Homo sapiens); test: Binding affinity to human recombinant caspase 3 assessed as protein labeling by SDS-PAGE based affinity blotting; conditions: tested as the 125I-labelled form
# [11] = biological target: T5, Caspase-6 (Homo sapiens) (UniProt P55212); test: Binding affinity to human recombinant caspase 6 assessed as protein labeling by SDS-PAGE based affinity blotting; conditions: tested as the 125I-labelled form
# T5 sequence (whole entry): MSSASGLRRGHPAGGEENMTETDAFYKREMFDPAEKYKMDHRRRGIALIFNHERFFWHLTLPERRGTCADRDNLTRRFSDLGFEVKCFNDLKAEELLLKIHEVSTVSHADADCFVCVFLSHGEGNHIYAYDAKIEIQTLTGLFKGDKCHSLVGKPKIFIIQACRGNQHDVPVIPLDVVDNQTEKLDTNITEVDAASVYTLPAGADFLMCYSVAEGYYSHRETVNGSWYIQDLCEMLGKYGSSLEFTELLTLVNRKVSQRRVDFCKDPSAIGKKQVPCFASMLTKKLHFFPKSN
# [12] = biological target: T2, Caspase-7 (Homo sapiens); test: Binding affinity to human recombinant caspase 7 assessed as protein labeling by SDS-PAGE based affinity blotting; conditions: tested as the 125I-labelled form
# [13] = biological target: Caspase-8 (Homo sapiens) (UniProt Q14790); test: Binding affinity to human recombinant caspase 8 assessed as protein labeling by SDS-PAGE based affinity blotting; conditions: tested as the 125I-labelled form
# [14] = biological target: T3, Legumain (Homo sapiens); test: Binding affinity to legumain in human 8.1.6 cells assessed as protein labeling at 1 uM at acidic pH after 30 mins by SDS-PAGE based affinity blotting; conditions: tested as the 125I-labelled form
# [15] = biological target: T6, Caspase-9 (Homo sapiens) (UniProt P55211); test: Binding affinity to human recombinant caspase 9 assessed as protein labeling by SDS-PAGE based affinity blotting; conditions: tested as the 125I-labelled form
# T6 sequence (whole entry): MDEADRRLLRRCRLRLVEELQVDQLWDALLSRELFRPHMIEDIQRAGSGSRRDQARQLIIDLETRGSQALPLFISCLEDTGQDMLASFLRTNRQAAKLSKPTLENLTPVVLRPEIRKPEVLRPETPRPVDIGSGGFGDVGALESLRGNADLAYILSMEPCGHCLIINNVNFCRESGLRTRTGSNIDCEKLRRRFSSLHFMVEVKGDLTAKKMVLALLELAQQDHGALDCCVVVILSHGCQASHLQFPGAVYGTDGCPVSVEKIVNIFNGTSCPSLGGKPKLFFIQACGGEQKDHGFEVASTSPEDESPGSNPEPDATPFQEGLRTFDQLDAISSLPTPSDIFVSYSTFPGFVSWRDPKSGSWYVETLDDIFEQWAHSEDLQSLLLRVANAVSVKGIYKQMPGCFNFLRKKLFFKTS
# [16] = biological target: T6, Caspase-9 (Homo sapiens); test: Binding affinity to caspase 9 in human Sh-SY-5Y cells extracts assessed as protein labeling by SDS-PAGE based affinity blotting; assay type: cell-free
# Caspase-8 (Homo sapiens), sequence (Q14790 217-374 limits assumed): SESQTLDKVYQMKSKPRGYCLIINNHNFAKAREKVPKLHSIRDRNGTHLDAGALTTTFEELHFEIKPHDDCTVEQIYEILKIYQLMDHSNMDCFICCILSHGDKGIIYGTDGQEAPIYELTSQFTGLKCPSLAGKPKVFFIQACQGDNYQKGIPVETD
# Caspase-8 (Homo sapiens), sequence (Q14790 385-479 limits assumed): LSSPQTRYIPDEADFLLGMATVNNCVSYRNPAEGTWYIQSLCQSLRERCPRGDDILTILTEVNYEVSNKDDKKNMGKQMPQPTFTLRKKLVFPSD
SMILES,Activity [1],Activity [2],Activity [3],Activity [4],Activity [5],Activity [6],Activity [7],Activity [8],Activity [9],Activity [10],Activity [11],Activity [12],Activity [13],Activity [14],Activity [15],Activity [16]
COC(=O)CC(NC(=O)[C@H](C)NC(=O)[C@@H](NC(=O)CCCCCNC(=O)CCCC[C@@H]1SC[C@@H]2NC(=O)N[C@@H]21)C(C)C)C(=O)CF (stereo partly drawn) ({Biotin-Ahx}-Val-Ala-[ξD](OMe)-CH2F),Active,Active,–,–,–,–,–,–,–,–,–,–,–,–,–,–
CC(=O)N[C@@H](CCCCNC(=O)CCCCC1SC[C@H]2NC(=O)N[C@@H]12)C(=O)N[C@@H](Cc1ccc(O)c(I)c1)C(=O)NCCCCCC(=O)N[C@@H](CC(=O)O)C(=O)COC(=O)c1c(C)cccc1C (stereo not given in full),–,–,Active,Active,Active,Active,Active,Active,Active,Active,Active,Active,Active,Active,–,–
"CC(=O)N[C@@H](CCCCNC(=O)CCCCC1SC[C@H]2NC(=O)N[C@@H]12)C(=O)N[C@@H](Cc1ccc(O)c(I)c1)C(=O)NCCCCCC(=O)N[C@@H](CCC(=O)O)C(=O)N[C@H](C(=O)N[C@@H](CC(=O)O)C(=O)COC(=O)c1c(C)cccc1C)C(C)C (stereo not given in full) (Ac-K(X1)[Tyr(3-I)][Ahx]EV-{AspCH2OBz(2,6-Me2)})",–,–,–,–,–,–,–,–,–,Active,inactive,Active,Active,–,Active,Active

# Reference: ChEMBL document CHEMBL1221168, “Activity-based probes that target diverse cysteine protease families” (Nat Chem Biol, 2005)
